Data published in ChEMBL document CHEMBL4043205, “Picomolar inhibition of β-galactosidase (bovine liver) attributed to loop closure” (Bioorg Med Chem, 2017).
Calls of active or inactive are those of the source. The rule behind the calls is not given here.

How the values were obtained:
[1] = biological target: T1, Beta-galactosidase (Bos taurus) (UniProt Q58D55); assay: Competitive inhibition of bovine liver beta-galactosidase using 4-nitrophenyl-beta-D-galactopyranoside substrate measured over 240 mins at 10 mins intervals by UV/Vis spectroscopy based Lineweaver-Burk plot
T1 sequence (whole entry): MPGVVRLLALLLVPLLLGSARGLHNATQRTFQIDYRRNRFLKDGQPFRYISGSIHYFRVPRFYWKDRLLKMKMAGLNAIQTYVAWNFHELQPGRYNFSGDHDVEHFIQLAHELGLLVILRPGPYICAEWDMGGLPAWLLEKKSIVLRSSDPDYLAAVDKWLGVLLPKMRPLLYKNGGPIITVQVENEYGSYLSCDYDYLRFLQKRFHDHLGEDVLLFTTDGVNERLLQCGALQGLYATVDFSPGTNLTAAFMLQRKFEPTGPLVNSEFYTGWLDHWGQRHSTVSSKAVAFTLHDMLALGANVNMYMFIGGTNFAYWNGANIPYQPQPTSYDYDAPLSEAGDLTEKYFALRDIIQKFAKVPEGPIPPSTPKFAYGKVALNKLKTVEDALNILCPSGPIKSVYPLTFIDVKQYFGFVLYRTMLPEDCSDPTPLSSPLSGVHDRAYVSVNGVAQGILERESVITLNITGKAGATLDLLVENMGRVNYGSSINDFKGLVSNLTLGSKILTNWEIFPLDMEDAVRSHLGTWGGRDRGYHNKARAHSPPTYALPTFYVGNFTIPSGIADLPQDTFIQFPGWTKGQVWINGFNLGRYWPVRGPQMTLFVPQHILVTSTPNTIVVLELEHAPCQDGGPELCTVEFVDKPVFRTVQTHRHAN

Beta-galactosidase [2] = biological target: T2, Beta-galactosidase (Bos taurus, UniProt Q58D55); assay: Inhibition of bovine liver beta-galactosidase pre-incubated for 30 mins with 4-nitrophenyl-beta-D-galactopyranoside substrate before enzyme addition measured over 45 mins at 27 secs intervals by UV/Vis based spectroscopy
T2 sequence (Q58D55 whole entry): T1 sequence (whole entry)
Procedure, shortened: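 Bovine liver enzyme (stock aliquot thawed, diluted in 5 mM HEPES, kept on ice). Varied 4-nitrophenyl-β-D-galactopyranoside with fixed inhibitor, pH 7.50 HEPES, equilibrated 30 °C 30 min before enzyme; 405 nm read for 45 min. Initial rates via ε 13,300 M−1 cm−1, fitted Michaelis-Menten at ≥2 inhibitor levels; competitive Ki from K′m = Km(1+[I]/Ki); duplicates, Lineweaver-Burk check.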

Aspergillus oryzae [3] = assay: Binding affinity to Aspergillus oryzae beta-galactosidase assessed as induction of changes in enzyme molar ellipticity by CD spectroscopy
[4] = Inhibition of Aspergillus oryzae beta-galactosidase using 2-chloro-4-nitrophenyl b-dgalactopyranoside substrate
Beta-galactosidase [5] = biological target: T2, Beta-galactosidase; assay: Inhibition of bovine liver beta-galactosidase using 4-nitrophenyl-beta-D-galactopyranoside substrate measured over 240 mins at 10 mins intervals by UV/Vis spectroscopy
Procedure, shortened: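 Bovine liver enzyme in 5 mM HEPES pH 7.50; 4-nitrophenyl-β-D-galactopyranoside mixed with 11 inhibitor dilutions (stocks 0.005–200 μM), equilibrated 30 °C 30 min, then enzyme added. Absorbance at 405 nm followed 240 min; final reads converted to percent inhibition against buffer control, plotted versus log inhibitor concentration; duplicates.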

Aspergillus oryzae [6] = assay: Inhibition of Aspergillus oryzae beta-galactosidase using 2-chloro-4-nitrophenyl b-dgalactopyranoside substrate by Eddie-Hofstee plot
[7] = Inhibition of Aspergillus oryzae beta-galactosidase using 2-chloro-4-nitrophenyl b-dgalactopyranoside substrate relative to control
[8] = biological target: T1, Beta-galactosidase (Bos taurus); assay: Binding affinity to bovine liver beta-galactosidase assessed as induction of changes in enzyme molar ellipticity by CD spectroscopy
Procedure, shortened: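 The bovine liver enzyme stock was diluted in 5 mM HEPES and kept on ice. It was mixed 1:1 by volume with aqueous inhibitor stock and equilibrated. Ellipticity was recorded from 190–275 nm at 0.5 nm resolution in a 10 mm path cell, averaging 5 scans. Spectra were background-corrected for unbound inhibitor and buffer.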

Aspergillus oryzae [9] = assay: Inhibition of Aspergillus oryzae beta-galactosidase using 2-chloro-4-nitrophenyl b-dgalactopyranoside substrate by Lineweaver-Burk plot
[10] = biological target: T1, Beta-galactosidase (Bos taurus); assay: Competitive inhibition of bovine liver beta-galactosidase using 4-nitrophenyl-beta-D-galactopyranoside substrate measured over 240 mins at 10 mins intervals by UV/Vis spectroscopy based Eddie-Hofstee plot

Row | Compound | Inhibition mode (qualitative, Lineweaver-Burk) [1] | Ki (Beta-galactosidase [2]) [nM] | Activity (Aspergillus oryzae [3]) | Ki [4] [nM] | IC50 (Beta-galactosidase [5]) [nM] | inhibition activity (qualitative) (Aspergillus oryzae [6]) | IC50 [7] [nM] | Activity [8] | inhibition activity (Aspergillus oryzae [9]) | competitive inhibition (qualitative call) [10]
1 | N=C1N[C@H](CO)[C@H](O)[C@H](O)[C@H]1O | Active | 2000 | inactive | 150 | > 50000 | Active | 830 | inactive | Active | Active
2 | OC[C@H]1N/C(=N\Cc2ccccc2)[C@H](O)[C@@H](O)[C@H]1O | Active | 0.05 | inactive | 21.1 | 18.9 | Active | 49 | inactive | Active | Active
3 | CO[C@H]1C(NCc2ccc(C)cc2)=N[C@H](CO)[C@H](O)[C@@H]1O | Active | 1500 | inactive | 3400 | 10800 | Active | 41400 | inactive | Active | Active
